Entries after “also recorded” stand apart in the source; their conditions may differ. Read-outs that look alike come from different tables or passages of the source.
How the values were obtained:
[1] = system: iPSC-derived human spinal motor neurons; format: cell-based
[2] = system: iPSC-derived human cortical glutamatergic neurons; format: cell-based
[3] = system: GFP-labeled iPSC-derived human neurons; format: cell-based
LUHMES = details: NeuriTox test, IC50 (viability/neurite area) ratio ≥4; ref Delp et al., 2018; cited from earlier work
[4] = system: iPSC-derived human spinal motor neurons; test: Cell viability / cytotoxicity; format: cell-based
Summary of the method: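 GFP-expressing iPSC-derived motor neurons were seeded at 800 cells/well on PDL-coated 1536-well plates and grown 40 h at 37 °C. Test compound was then added at 11 concentrations (1.56 nM–92 μM, 1:3) and exposed 24 and 48 h. Cells were counted as number of objects from GFP high-content images (488/530 nm, 20×, four fields/well). Values were normalized to 46 μM rotenone (−100%) and 0.46% DMSO (0%), in triplicate.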

PeriTox test cells = details: IC50 (viability/neurite area) ratio ≥3, ref Delp et al., 2018; cited from earlier work
[5] = motor neurons, active at either 24 or 48 hours, 1.56 nM to 92 μM
[6] = cortical neurons, active at either 24 or 48 hours, 1.56 nM to 92 μM
[7] = cortical and/or motor neurons, not specified, 24 or 48 hours, up to 92 μM
[8] = cortical neurons, 24 hours of treatment
[9] = cortical neurons, 48 hours of treatment

Brc1ccc(Oc2ccc(Br)cc2Br)c(Br)c1 [2,2′,4,4′-tetrabromodiphenyl ether]
neurite outgrowth inhibition (activity call) [1, 5]: affected | neurite outgrowth inhibition (activity call) ([1]; motor neurons, active at either 24 or 48 hours, 1.56 nM to 92 μM, listed as 2,2’,4,4’-tetrabromodiphenyl ether): inhibited | neurite outgrowth inhibition (activity call) [2, 6]: only affected neurite outgrowth in motor neurons

CCCCC(CC)COC(=O)c1cc(Br)c(Br)c(Br)c1Br (stereo not drawn) [2-ethylhexyl-2,3,4,5-tetrabromobenzoate]
neurite outgrowth inhibition in this study (activity call) [3, 7]: inhibit neurite outgrowth

CC(C)(c1cc(Br)c(O)c(Br)c1)c1cc(Br)c(O)c(Br)c1 [3,3’,5,5’-tetrabromobisphenol A]
neurite outgrowth inhibition (activity call) [2, 6]: inhibited

COc1cc2c(c(OC)c1OC)-c1ccc(OC)c(=O)cc1[C@@H](NC(C)=O)CC2 [Colchicine]
neurite outgrowth inhibition (activity call) [1, 5]: inhibited | neurite outgrowth inhibition (activity call) [2, 6]: inhibited

CC/C(=C(/CC)c1ccc(O)cc1)c1ccc(O)cc1 [Diethylstilbestrol]
selective effect on neurite outgrowth (LUHMES): selective effects

O=C1O[C@H]([C@@H](O)CO)C(O)=C1O [L-ascorbic acid]
neurite outgrowth inhibition in this study (activity call) [3, 7]: inhibitor of neurite outgrowth | cytotoxicity [4]: cytotoxic

CCCCCC [N-hexane, n-hexane]
neurite outgrowth inhibition in this study (activity call) [3]: not have been active

CC(C)[C@@H]1NC(=O)[C@H](C)OC(=O)[C@@H](C(C)C)NC(=O)[C@@H](C(C)C)OC(=O)[C@H](C(C)C)NC(=O)[C@H](C)OC(=O)[C@@H](C(C)C)NC(=O)[C@@H](C(C)C)OC(=O)[C@H](C(C)C)NC(=O)[C@H](C)OC(=O)[C@@H](C(C)C)NC(=O)[C@@H](C(C)C)OC1=O [Valinomycin]
selective effect on neurite outgrowth (PeriTox test cells): selective effects | selective effect on neurite outgrowth (LUHMES): selective effects | selective effect on neurite outgrowth in this study ([3]; neuron type not specified): selective effects

c1ccc2cc3ccccc3cc2c1 [anthracene]
neurite outgrowth inhibition (activity call) [1, 5]: affected | neurite outgrowth inhibition (activity call) [2, 6]: only affected neurite outgrowth in motor neurons

CN(C)c1ccc(C(=N)c2ccc(N(C)C)cc2)cc1.Cl [auramine O]
neurite outgrowth inhibition in this study (activity call) [3, 7]: inhibit neurite outgrowth

c1ccc2c(c1)-c1cccc3c1c-2cc1ccccc13 [benzo (b) fluoranthene]
neurite outgrowth inhibition (activity call) [2]: active

Oc1ccc(C(c2ccc(O)cc2)(C(F)(F)F)C(F)(F)F)cc1 [bisphenol AF]
neurite outgrowth inhibition in this study (activity call) [3, 7]: inhibit neurite outgrowth | neurite outgrowth inhibition (activity call) [2, 6]: inhibitory effects; also recorded: inhibited

CC(C)(c1ccc(O)cc1)c1ccc(O)cc1 [bisphenol A]
neurite outgrowth inhibition (activity call) [2, 8]: not active | neurite outgrowth inhibition (activity call) [2, 9]: active; also recorded: inhibitory effects

Cn1c(=O)c2c(ncn2C)n(C)c1=O [caffeine]
neurite outgrowth inhibition (activity call) [1]: inhibited; also recorded: affected | neurite outgrowth inhibition in this study (activity call) [3, 7]: inhibit neurite outgrowth | neurite outgrowth inhibition (activity call) [2]: only affected neurite outgrowth in motor neurons

CC1(C)[C@H](C(=O)O[C@H](C#N)c2cccc(Oc3ccccc3)c2)[C@@H]1C=C(Br)Br [deltamethrin]
neurite outgrowth inhibition (activity call) [2, 8]: not active | neurite outgrowth inhibition (activity call) [2, 9]: active; also recorded: inhibitory effects

C[C@]12CC[C@@H]3c4ccc(O)cc4CC[C@H]3[C@@H]1CC[C@@H]2O [estradiol]
neurite outgrowth inhibition in this study (activity call) [3, 7]: inhibit neurite outgrowth

CCCCC(CC)COP(=O)(Oc1ccccc1)Oc1ccccc1 (stereo not drawn) [ethylhexyl diphenyl phosphate, 2-ethylhexyl diphenyl phosphate]
neurite outgrowth inhibition (activity call) [2, 8]: active

CC(=O)[O-].CC(=O)[O-].O.O.O.[Pb+2] [lead (II) acetate trihydrate]
neurite outgrowth inhibition in this study (activity call) [3, 7]: inhibit neurite outgrowth

[CH3][Hg][Cl] [methyl mercuric (II) chloride]
neurite outgrowth inhibition (activity call) [1, 5]: inhibited | neurite outgrowth inhibition (activity call) [2, 6]: inhibited

CCOP(=S)(OCC)Oc1ccc([N+](=O)[O-])cc1 [parathion]
neurite outgrowth inhibition (activity call) [2, 6]: inhibitory effects; also recorded: inhibited

CCC1(c2ccccc2)C(=O)NC(=O)NC1=O [phenobarbital]
neurite outgrowth inhibition in this study (activity call) [3, 7]: not be active

C=C(C)[C@H]1Cc2c(ccc3c2O[C@@H]2COc4cc(OC)c(OC)cc4[C@@H]2C3=O)O1 [rotenone]
neurite outgrowth inhibition (activity call) [1, 5]: inhibited neurite outgrowth in a concentration dependent manner | selective effect on neurite outgrowth (LUHMES): selective effects | neurite outgrowth inhibition (activity call) [2, 6]: inhibited neurite outgrowth in a concentration dependent manner

CC(C)(C)C(O)(CCc1ccc(Cl)cc1)Cn1cncn1 (stereo not drawn) [tebuconazole]
neurite outgrowth inhibition (activity call) [2, 8]: not active | neurite outgrowth inhibition (activity call) [2, 9]: active; also recorded: inhibitory effects

— publication PMC9444042 (Neurotoxicology, 2021)
